Values after ≈ are worked out from the molar mass of the structure shown.

What is called IC50 is the point on the concentration scale where inhibition reaches its midpoint. A word on the solubility: it is the concentration that dissolves in the medium under given conditions. A higher solubility goes with much dissolved substance.

In data set [1] the target is T1, Bifunctional epoxide hydrolase 2 (Homo sapiens, UniProt P34913).
T1 sequence (P34913 whole entry): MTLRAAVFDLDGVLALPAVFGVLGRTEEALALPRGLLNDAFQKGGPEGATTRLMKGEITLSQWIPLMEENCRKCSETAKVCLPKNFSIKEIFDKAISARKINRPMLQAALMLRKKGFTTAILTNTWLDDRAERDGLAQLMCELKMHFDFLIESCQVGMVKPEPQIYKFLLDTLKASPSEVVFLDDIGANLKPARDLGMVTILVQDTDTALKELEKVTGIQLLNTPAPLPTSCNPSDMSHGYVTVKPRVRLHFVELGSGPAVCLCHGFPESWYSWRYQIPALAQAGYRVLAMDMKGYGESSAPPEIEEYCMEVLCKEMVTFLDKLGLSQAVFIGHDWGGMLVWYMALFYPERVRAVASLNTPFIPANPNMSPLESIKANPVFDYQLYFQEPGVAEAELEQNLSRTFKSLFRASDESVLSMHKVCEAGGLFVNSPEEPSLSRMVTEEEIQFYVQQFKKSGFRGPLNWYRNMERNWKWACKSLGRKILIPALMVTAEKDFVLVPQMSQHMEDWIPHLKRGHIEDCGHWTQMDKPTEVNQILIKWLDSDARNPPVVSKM
The experiment in a line: Inhibition of recombinant human sEH expressed in baculovirus expression system using CMNPC as substrate preincubated for 5 mins followed by substrate addition measured for 10 mins by fluorescent based assay. In a few lines:
(§1)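 Kinetic fluorescent assay giving IC50 values; each value is the mean of three separate experiments.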

The nature of data set [2]: Aqueous solubility of the compound in 0.1 M sodium phosphate buffer at pH 7.4. In kind it is physicochemical. In short, it runs like this:
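Solubility determined in 0.1 M sodium phosphate buffer, pH 7.4, with 1% DMSO present.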

The target in data set [3] is T2, Bifunctional epoxide hydrolase 2 (Mus musculus, UniProt P34914).
T2 sequence (P34914 whole entry): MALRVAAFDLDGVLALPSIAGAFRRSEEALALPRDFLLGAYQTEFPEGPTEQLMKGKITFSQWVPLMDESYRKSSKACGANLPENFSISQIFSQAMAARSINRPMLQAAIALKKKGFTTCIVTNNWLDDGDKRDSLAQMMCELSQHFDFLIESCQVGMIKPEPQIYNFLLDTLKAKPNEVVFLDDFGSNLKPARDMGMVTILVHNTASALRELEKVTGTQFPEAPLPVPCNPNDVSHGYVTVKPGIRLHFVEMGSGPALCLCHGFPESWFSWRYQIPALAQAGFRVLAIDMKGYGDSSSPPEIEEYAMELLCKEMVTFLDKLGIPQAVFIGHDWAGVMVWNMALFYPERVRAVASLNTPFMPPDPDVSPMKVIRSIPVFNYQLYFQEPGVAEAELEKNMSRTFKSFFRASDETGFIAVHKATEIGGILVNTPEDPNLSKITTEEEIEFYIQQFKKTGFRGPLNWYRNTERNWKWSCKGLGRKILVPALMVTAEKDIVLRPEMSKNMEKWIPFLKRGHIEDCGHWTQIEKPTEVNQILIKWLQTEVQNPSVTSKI
Kind of data set: Inhibition of recombinant mouse sEH expressed in baculovirus expression system using CMNPC as substrate preincubated for 5 mins followed by substrate addition measured for 10 mins by fluorescent based assay. In short, it runs like this: as §1

Data set [4] deals with T3, Bifunctional epoxide hydrolase 2 (Rattus norvegicus, UniProt P80299).
T3 sequence (P80299 whole entry): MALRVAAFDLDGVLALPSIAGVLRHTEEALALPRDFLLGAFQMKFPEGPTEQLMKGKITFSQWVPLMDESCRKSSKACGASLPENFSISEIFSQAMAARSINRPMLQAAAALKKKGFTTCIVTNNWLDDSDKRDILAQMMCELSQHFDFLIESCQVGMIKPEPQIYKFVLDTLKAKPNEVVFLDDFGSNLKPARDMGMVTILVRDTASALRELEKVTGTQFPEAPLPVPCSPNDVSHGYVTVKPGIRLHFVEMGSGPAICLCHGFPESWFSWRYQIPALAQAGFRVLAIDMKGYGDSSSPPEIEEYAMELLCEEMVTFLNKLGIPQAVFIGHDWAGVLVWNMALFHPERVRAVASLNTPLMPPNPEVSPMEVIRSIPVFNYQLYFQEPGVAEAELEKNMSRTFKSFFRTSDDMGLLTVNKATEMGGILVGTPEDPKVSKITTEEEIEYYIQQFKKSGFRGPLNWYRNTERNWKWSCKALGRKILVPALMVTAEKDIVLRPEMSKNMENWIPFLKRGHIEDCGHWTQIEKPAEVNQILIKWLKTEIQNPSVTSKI
Kind of data set: Inhibition of rat sEH using CMNPC as substrate preincubated for 5 mins followed by substrate addition measured for 10 mins by fluorescent based assay. In short, it runs like this: as §1

On to `S=C(NCCCNC(=S)NC12CC3CC(CC(C3)C1)C2)NC12CC3CC(CC(C3)C1)C2`, for which the IC50 came out at 97.6 nM in data set [1], 74.9 nM in data set [3] and 43.3 nM in data set [4]. The solubility in data set [2] lay in the range of 90 to 100 µM (≈ 41.5 to 46.1 µg/mL).

Consider `S=C(Nc1ccccc1)NC1C2CC3CC(C2)CC1C3` (stereo not drawn), for which the figures for the half-maximal inhibitory concentration (IC50) in data set [1], in data set [3] and in data set [4] were 229 nM, 408 nM and 356 nM, respectively. Moreover, the solubility in data set [2] lay within 70 to 80 µM (≈ 20.1 to 22.9 µg/mL).

`S=C(NCc1ccccc1)NC1C2CC3CC(C2)CC1C3` (stereo not drawn): the IC50 in data set [1] was found to be 34 nM; in data set [3] it was 61 nM; in data set [4], 60.3 nM. Moreover, in data set [2], the solubility was 65 to 75 µM (≈ 19.5 to 22.5 µg/mL).

`S=C(NCCCCCCCCCCNC(=S)NC12CC3CC(CC(C3)C1)C2)NC12CC3CC(CC(C3)C1)C2`: the half-maximal inhibitory concentration (IC50) in data set [1] was determined as 15.3 nM; in data set [3], 59.5 nM; in data set [4], 44.4 nM. In addition, the solubility in data set [2] lay in the range of 35 to 45 µM (≈ 19.6 to 25.2 µg/mL).

As for `S=C(NCCCCNC(=S)NC12CC3CC(CC(C3)C1)C2)NC12CC3CC(CC(C3)C1)C2`, the figures for the 50% inhibitory concentration (IC50) in data set [1], in data set [3] and in data set [4] were 90.8 nM, 130 nM and 123 nM, respectively. The molecule also displayed a solubility in data set [2] of 90 to 100 µM (≈ 42.7 to 47.5 µg/mL).

In the case of `S=C(NCCCCCCCNC(=S)NC12CC3CC(CC(C3)C1)C2)NC12CC3CC(CC(C3)C1)C2`, the results for the IC50 in data set [1], in data set [3] and in data set [4] were 7.2 nM, 47.3 nM and 35.3 nM, respectively. The same molecule registered a solubility in data set [2] of 70 to 80 µM (≈ 36.2 to 41.3 µg/mL).

Turning to `S=C(NCCc1ccccc1)NC1C2CC3CC(C2)CC1C3` (stereo not drawn), the values for the 50% inhibitory concentration (IC50) in data set [1], in data set [3] and in data set [4] were 8.2 nM, 108 nM and 78.3 nM, respectively. Besides, the solubility in data set [2] lay within 20 to 30 µM (≈ 6.29 to 9.43 µg/mL).

The values above are taken from ChEMBL document CHEMBL4118216, “Adamantyl thioureas as soluble epoxide hydrolase inhibitors” (Bioorg Med Chem Lett, 2018).
